Reference: ChEMBL document CHEMBL3259682, “Synthesis, β-haematin inhibition, and in vitro antimalarial testing of isocryptolepine analogues: SAR study of indolo[3,2-c]quinolines with various substituents at C2, C6, and N11” (Bioorg Med Chem, 2014)

Columns and labels:
[1] = tested on: L6; experiment: Cytotoxicity against rat L6 cells after 70 hrs by Alamar Blue assay; type: functional, cell-based; conditions: L6, 70 h
How it was run: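 Rat skeletal myoblast L6 cells, 4000 per well, in RPMI 1640 with 1% L-glutamine and 10% fetal bovine serum. Eleven 3-fold serial drug dilutions were tested. Alamar Blue was added for a final 2 h. Fluorescence was read at excitation 536 nm and emission 588 nm. IC₅₀ is the mean of two independent assays.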

[2] = Selectivity index, ratio of IC50 for rat L6 cells to IC50 for erythrocytic stage of chloroquine-sensitive Plasmodium falciparum NF54; type: toxicity, cell-based; conditions: read-out: Ratio IC50
How it was run: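 Selectivity index is the L6 cytotoxicity IC₅₀ divided by the NF54 antiplasmodial IC₅₀. Each IC₅₀ is the mean of two independent assays.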

[3] = tested on: Plasmodium falciparum; experiment: Antimalarial activity against erythrocytic stage of chloroquine-sensitive Plasmodium falciparum NF54 after 48 hrs by [3H]-hypoxanthine incorporation assay; type: functional, organism-based
How it was run: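 ³H-hypoxanthine incorporation against P. falciparum NF54. DMSO stocks at 10 mg/mL were added to cultures in hypoxanthine-free RPMI 1640 with HEPES, NaHCO₃, neomycin and Albumax, using human A⁺ red cells at 2.5% haematocrit and 0.3% parasitaemia. Eleven 3-fold serial dilutions were tested. Incubation was under 4% CO₂/3% O₂/93% N₂. ³H-hypoxanthine was added after 48 h, followed by a further 24 h. Cells were harvested onto glass-fibre filters. IC₅₀ is the mean of two independent assays.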

[4] = Binding affinity to haematin assessed as inhibition of beta-haematin formation after 5 to 6 hrs by pyridine-ferrichrome-based method
How it was run: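 Detergent (NP-40) mediated β-haematin formation assay, run manually. Compounds came from 20, 2 and 0.4 mM DMSO stocks, tested at 0–1000 µM final. Haematin was 100 µM final in 0.5 M acetate buffer, pH 4.8. Incubation was 5–6 h at 37 °C. Read-out used the pyridine-ferrichrome method with UV–vis absorbance. IC₅₀ came from sigmoidal dose–response fits.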

[5] = Resistance index, ratio of IC50 for chloroquine/pyrimethamine-resistant Plasmodium falciparum K1 to IC50 for erythrocytic stage of chloroquine-sensitive Plasmodium falciparum NF54; type: functional
How it was run: (§1)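 Chloroquine/pyrimethamine-resistant K1 and drug-susceptible NF54 P. falciparum were grown in hypoxanthine-free RPMI 1640 with HEPES, NaHCO₃, neomycin and Albumax, in human A⁺ erythrocytes at 2.5% haematocrit and 0.3% parasitaemia. DMSO stocks were 10 mg/mL, tested in eleven 3-fold dilutions under 4% CO₂/3% O₂/93% N₂. ³H-hypoxanthine was added at 48 h, then 24 h more before filter harvest. IC₅₀ is the mean of two assays; RI = K1/NF54 IC₅₀.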

[6] = tested on: Plasmodium falciparum; experiment: Antimalarial activity against erythrocytic stage of chloroquine/pyrimethamine-resistant Plasmodium falciparum K1 after 48 hrs by [3H]-hypoxanthine incorporation assay; type: functional, organism-based; how it was run: as §1
[7] = Selectivity index, ratio of IC50 for rat L6 cells to IC50 for chloroquine/pyrimethamine-resistant Plasmodium falciparum K1; type: toxicity, cell-based; conditions: read-out: Ratio IC50

Compound | IC50 [1] [µM] | selectivity ratio [2] | IC50 [3] [µM] | IC50 [4] [µM] | Ratio IC50 [5] | IC50 [6] [µM] | selectivity ratio [7]
CN(C)CCCNc1nc2ccc(Br)cc2c2c1c1ccccc1n2C | 0.457 | 9.4 | 0.0486 | 39.9 |  |  | 
O=C(NCCCNc1nc2ccc(Cl)cc2c2[nH]c3ccccc3c12)Nc1ccccc1 | 2.57 | 95.1 | 0.027 | 14.4 | 1.9 | 0.05 | 51.4
COc1ccc2nc(NCCCNC(=O)Nc3ccccc3)c3c4ccccc4[nH]c3c2c1 | 1.52 | 88.8 | 0.0171 | 14.8 | 1.1 | 0.0196 | 77.4
CCN(CC)C(=O)NCCCNc1nc2ccccc2c2[nH]c3ccccc3c12 | 3.57 | 86.8 | 0.0411 | 39.2 |  |  | 
CN(C)CCCNc1nc2ccc(Cl)cc2c2c1c1ccccc1n2C | 0.313 | 7.7 | 0.0409 | 25.9 |  |  | 
O=C(NCCCNc1nc2ccc(F)cc2c2[nH]c3ccccc3c12)Nc1ccccc1 | 1.5 | 58.5 | 0.0257 | 22.7 | 1.9 | 0.0492 | 30.6
S=C(NCCCNc1nc2ccccc2c2[nH]c3ccccc3c12)Nc1ccccc1 | 0.249 | 10.6 | 0.0235 | 18.5 | 2.1 | 0.0493 | 5.1
Cc1ccc2nc(NCCCN)c3c4ccccc4n(C)c3c2c1 | 0.192 | 6.1 | 0.0314 | 29.5 |  |  | 
Cn1c2ccccc2c2c(NCCCN)nc3ccc(Cl)cc3c21 | 0.62 | 17.5 | 0.0354 | 28 |  |  | 
NCCCNc1nc2ccc(Br)cc2c2[nH]c3ccccc3c12 | 0.891 | 110 | 0.0081 | 19.4 |  |  | 
Cc1ccc2nc(NCCCN)c3c4ccccc4[nH]c3c2c1 | 0.322 | 8.9 | 0.0361 | 60.9 |  |  | 
CCN(CC)CCCC(C)Nc1ccnc2cc(Cl)ccc12 (stereo not given) [CHLOROQUINE] |  |  |  | 30 |  |  | 
OCCCNc1nc2ccccc2c2[nH]c3ccccc3c12 | 0.717 | 3.2 | 0.227 | 287 |  |  | 
COc1ccc2nc(NCCCN)c3c4ccccc4n(C)c3c2c1 | 0.138 | 4.2 | 0.0329 | 56.9 |  |  | 
Cn1c2ccccc2c2c(NCC(C)(C)CN)nc3ccc(Cl)cc3c21 | 0.425 | 4.5 | 0.0954 | 38.4 |  |  | 
O=C(NCCCNc1nc2cccc(Br)c2c2[nH]c3ccccc3c12)Nc1ccccc1 | 3.62 | 12.6 | 0.289 | 22 |  |  | 
Cn1c2ccccc2c2c(Cl)nc3ccccc3c21 | 17.3 | 2.3 | 7.39 | > 1000 |  |  | 
CN(C)CCCNc1nc2ccccc2c2c1c1ccccc1n2C | 0.701 | 7.5 | 0.0932 | > 1000 |  |  | 
NCCCCNc1nc2ccccc2c2[nH]c3ccccc3c12 | 0.739 | 20.5 | 0.0361 | 62 |  |  | 
C[C@@H]1CC[C@H]2[C@@H](C)C(=O)O[C@@H]3O[C@@]4(C)CC[C@@H]1[C@]32OO4 [ARTEMISININ] |  |  | 0.0043 |  | 0.7 | 0.0028 | 
Cn1c2ccccc2c2c(NCCCN)nc3ccc(F)cc3c21 | 0.292 | 5.5 | 0.0527 | 25.8 |  |  | 
NCCCN1CCN(CCCNc2nc3ccccc3c3[nH]c4ccccc4c23)CC1 | 1.78 | 67.3 | 0.0264 | 62.4 |  |  | 
NCCCNc1nc2ccc(F)cc2c2[nH]c3ccccc3c12 | 0.639 | 49.1 | 0.013 | 14.3 |  |  | 
